# Bfl-1 A1 inh: caspase 3/7 activation in MEF A1-2A-BIM cells, primary screen, A1 inhibitor project, cell-based, luminescence, HTS. Caspase-Glo 3/7 luminescence, 3 h; percent of clofoctol response, vehicle zero. caspase activation, % (no concentration beside the values). 330,000 compounds, 0.066% hits;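 active = over half of replicate activation scores above 10%, or exactly half above 10 with the replicate mean above 10; inconclusive = replicate mean below 10 yet half the replicates above 10; inactive = over half of replicates below 10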
# CHOP UPR activ: activators of apoptotic CHOP UPR arm, primary screen, cell-based, CHO-CHOP luciferase reporter, luminescence, uHTS; UPR activation; percent of tunicamycin response over DMSO baseline; activation, % at 10 µM; 330,000 compounds, 0.34% hits; AID 449763, 2010;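 active = at 10 µM dose, activation of 40% or more, normalized to positive control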;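 note: 100% = tunicamycin at 10 µg/mL and 0% = DMSO alone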
#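 System: CHO-CHOP luciferase reporter cell line; amount: 500 cells/well; buffer or medium: F12 medium containing 10% fetal bovine serum; incubation: 6 h compound exposure at 37 °C after overnight seeding; measured by: luciferase luminescence after 10 min with Steady-Glo reagent; evaluation: % reporter activation, DMSO baseline versus tunicamycin full activation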
# CHOP inh: inhibitors of CHOP promoter induction, primary screen, cell-based, unfolded protein response, luciferase reporter; CHO-K1 CHOP-promoter luciferase, tunicamycin-induced, 15-18 h; inhibition, % at 10 µM; 220,000 compounds, 3.8% hits; AID 2732, 2010;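 active = compounds that reduced the stress-induced luciferase reporter signal by more than about 70% of percent inhibition, limit read from the data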;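 note: 0% = tunicamycin plus vehicle and 100% = wells without tunicamycin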
# XBP1 UPR activ: activators of adaptive XBP1 UPR arm, primary screen, cell-based, CHO-XBP1 luciferase reporter, luminescence, uHTS | AID 463104, 2010 | 330,000 compounds, 0.33% hits | IRE1-XBP1 UPR activation; percent of tunicamycin response, DMSO as zero | activation, % at 20 µM;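 active = versus positive control, 20 µM dose yields 30% or more activation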;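 note: 100% = tunicamycin at 10 µg/mL and 0% = DMSO only wells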
#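 assay system = CHO-XBP1 luciferase reporter cells | amount = 1000 cells/well | buffer or medium = F12 plus 10% FBS | compound dosing = single point, 20 µM final compound, 1% DMSO | incubation = 16-18 h cell attachment at 37 °C, then 6 h compound exposure | detection = Steady-Glo luminescence read | controls = tunicamycin 10 µg/mL and vehicle-only wells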
# CHOP inh conf: retest of CHOP induction inhibitors, confirmation, cell-based | inhibition, % at 10 µM | shares compounds with CHOP inh | 2,100 compounds, 45% hits | CHO-CHOP promoter luciferase reporter, tunicamycin-induced, luminescence;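 active = mean of three repeat readings of reporter signal inhibition above a set limit, cut at about 70% in these data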;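 note: 0% = tunicamycin plus vehicle and 100% = wells lacking tunicamycin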
# UPR CHOP confirm: activators of apoptotic CHOP UPR arm, confirmation, cell-based, CHO-CHOP luciferase reporter, single concentration | shares compounds with CHOP UPR activ | CHO-CHOP cells, CHOP-luciferase reporter luminescence; percent of tunicamycin response, DMSO as zero | activation, % at 10 µM | 1,000 compounds, 64% hits | AID 463112, 2010; in the data active = activation above about 33%;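 note: 0% = DMSO wells and 100% = tunicamycin 10 µg/mL wells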
# XBP1 UPR conf: IRE1-XBP1 UPR arm activators, confirmation, cell-based, CHO-XBP1 luciferase reporter, luminescence, single concentration | shares compounds with XBP1 UPR activ | activation, % at 20 µM | 1,000 compounds, 63% hits;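 active = reporter signal at least 30% of the positive control's activation in two or more of four replicate wells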;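 note: plate controls were DMSO negative control for no effect and tunicamycin 10 µg/mL positive control for full effect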
# Starred values were filed as active, the others as inactive; ? = inconclusive; . = no result shown. Only a selection was taken, and hits are over-represented in it overall.
SMILES,Bfl-1 A1 inh,CHOP UPR activ,CHOP inh,XBP1 UPR activ,UPR CHOP confirm,others
O=C(COc1ccccc1)OCC(=O)c1ccc(S(=O)(=O)N2CCCCC2)cc1,-0.4,1.2,.,7.0,.,
C=C(C)COc1ccc(-c2nc(N)ncc2Oc2ccc(OC)cc2)c(O)c1,-0.3,2.0,66.5,1.7,.,
O=C(Cc1cn(-c2ccccc2)nc1-c1ccccc1)N1CCCCC1,-0.9,-1.6,.,-0.3,.,
CCOC(=O)c1oc2ccccc2c1NC(=O)CN1CCOCC1,0.1,-1.9,-4.0,1.0,.,
COc1ccc(CNC[C@@H](CCCCN(C)Cc2ccc(OC)cc2)N2C[C@H](c3ccccc3)N(CCc3ccc(Cl)c(Cl)c3)C(=O)C2=O)cc1,1.5,133.7*,104.7*,12.8,146.6*,CHOP inh conf=-131.1
COC(=O)c1ccc2c(c1)C(C)(C)C(/C=C/c1ccc(OC)c(OC)c1OC)=[N+]2C,0.5,63.8*,.,-13.8,-10.8,CHOP inh conf=140.6*
COc1cc(/C=C2\CC(C(C)(C)C)C/C(=C\c3cc(OC)c(OC)c(OC)c3)C2=O)cc(OC)c1OC (stereo not given),-1.0,125.6*,.,43.3*,112.5*,XBP1 UPR conf=41.0*
COc1ccc(CCNC(=O)C(=O)NCC2OCCN2S(=O)(=O)c2cc(F)ccc2F)cc1 (stereo not given),0.1,2.2,.,-1.6,.,
FC(F)(F)c1nnc(-c2ccccc2)nc1Sc1ccc(Cl)cc1,1.0,84.0*,114.2*,-6.4,-1.2,CHOP inh conf=118.9*
CCN(CC)c1ccc(C(=O)OCC(=O)Nc2cc3oc4ccccc4c3cc2OC)cc1,0.6,55.2*,-0.5,177.9*,30.3,XBP1 UPR conf=120.8*
CCOc1ccccc1NC(=O)CSc1ccc(-c2sc(C)nc2C)nn1,-1.0,0.1,.,0.8,.,
COc1ccc(S(=O)(=O)N2CC(C)OC(C)C2)cc1C(=O)N1CCCCC1 (stereo not given),0.1,-0.8,.,-2.2,.,
COc1ccc(Cn2c(SCc3ccccc3C)nc3cc(OC)c(OC)cc3c2=N)cc1,0.4,16.4,107.0*,115.3*,.,CHOP inh conf=119.6*;XBP1 UPR conf=61.0*
CNC(=S)N/N=C/c1cc(Br)c(OCc2ccncc2)c(OC)c1,-1.8,0.9,.,-0.6,.,
O=C1COc2ccc(C(=O)CCl)cc2N1,-0.3,148.4*,100.7*,-6.0,-6.7,CHOP inh conf=18.4
COc1ccc2cc(C)c3nnc(SCC(=O)Nc4nc(-c5ccc(F)cc5)cs4)n3c2c1,15.7*,160.4*,105.1*,215.8*,88.3*,CHOP inh conf=6.7;XBP1 UPR conf=216.5*
Cc1cc(NC(=O)CSc2nnc(-c3c[nH]c4ccccc34)n2-c2ccc(Cl)cc2)no1,-1.2,4.1,105.5*,40.4*,.,CHOP inh conf=-19.6;XBP1 UPR conf=9.0
Cc1cc(C(=O)c2ccc(C(C)(C)C)cc2)c(NC(=O)CCl)s1,1.0,50.3*,31.2,5.9,93.7*,
Oc1cccc(-c2nc3c4c(ncn3n2)-c2ccccc2CC42CCCC2)c1,1.1,5.3,99.5*,31.0*,.,CHOP inh conf=82.6*;XBP1 UPR conf=50.4*
Oc1ccc(/C=N/Nc2nc(N3CCCCCC3)nc(N3CCCCCC3)n2)c(O)c1,?,10.5,103.4*,39.4*,.,CHOP inh conf=97.8*;XBP1 UPR conf=11.3
Cn1nc(C(=O)OCC(=O)c2ccc(Br)cc2)c2ccccc2c1=O,1.3,-0.5,.,-2.0,.,
CS(=O)(=O)c1nc(-c2ccc(Br)cc2)cc(-c2ccccc2)c1C#N,-1.2,278.8*,108.4*,10.6,130.4*,CHOP inh conf=-30.3
Cc1nc([N+](=O)[O-])c(Br)n1CC(=O)c1ccc2ccccc2c1,1.4,143.7*,103.0*,1.7,103.9*,CHOP inh conf=-130.2
CN1CCN(c2oc(Cc3cccc4ccccc34)nc2C#N)CC1,-0.3,1.9,2.9,3.4,.,
CC(C)(C)OC(=O)N1CCN(C(=O)c2ncn(Cc3ccccc3)c2C(=O)N2CCN(C(=O)OC(C)(C)C)CC2)CC1,-0.3,2.6,.,9.1,.,
SMILES,Bfl-1 A1 inh,CHOP UPR activ,CHOP inh,XBP1 UPR activ,UPR CHOP confirm,others
CC1=C(C(=O)OCc2ccccc2)C(c2cccc3ccccc23)NC(=O)N1CCCC(=O)O (stereo not given),0.2,-0.9,.,-1.5,.,
CCCN1Cc2cccc(C(=O)Nc3ccc(-c4nc5ccccc5[nH]4)cc3)c2C1=O,1.6,41.9*,75.3*,38.3*,41.0*,XBP1 UPR conf=28.8
O=C(Nc1ccc(-c2nc3ncccc3o2)cc1)c1ccc([N+](=O)[O-])o1,0.1,312.7*,.,18.3,135.4*,
Cc1[nH]c2ccccc2c1SCCN,1.3,-0.1,.,-0.7,.,
O=C(Cc1csc(Nc2nc(=S)[nH]c3ccccc23)n1)NCCCN1CCN(c2ccccc2F)CC1,1.2,2.9,105.4*,63.5*,.,CHOP inh conf=84.8*;XBP1 UPR conf=18.7
CN(C)c1ncc(C2=C(Cl)C(=O)C(N3CCCC3)=C(Cl)C2=O)s1,0.9,83.2*,108.1*,0.8,-7.5,CHOP inh conf=63.7
Cc1ccc(Cc2cnc(NC(=O)/C(C#N)=C/c3ccc(-c4ccc([N+](=O)[O-])cc4)o3)s2)cc1,-0.1,123.1*,-8.1,136.1*,78.3*,XBP1 UPR conf=166.5*
Cc1ccc(Cn2c(SCC(=O)Nc3cc(C)on3)nc3ccccc3c2=O)cc1,-1.3,2.0,104.4*,52.5*,.,CHOP inh conf=123.7*;XBP1 UPR conf=48.4*
Cc1ccc(N2C(=O)C3C4C=CC(CC4)C3C2=O)cc1[N+](=O)[O-] (stereo not given),0.8,-0.8,.,-3.2,.,
CCN(CCCNC(=O)CN1C(=O)COc2ccccc21)c1ccccc1,1.2,-1.7,-2.3,-3.2,.,
N#C/C(=C\c1ccc(OCc2ccccc2)cc1)C(=O)Nc1nc2c(s1)CCN(Cc1ccccc1)C2,?,91.5*,68.7,42.1*,145.1*,XBP1 UPR conf=132.2*
CC(=O)NCc1ccc(C(=O)CCl)cc1,-0.5,112.9*,106.2*,-2.7,-10.2,CHOP inh conf=-3.1
COc1ccccc1Cn1[nH]nnc1=S,-0.9,7.9,1.6,-2.0,.,
Cn1cnc([N+](=O)[O-])c1NC(C)(C)C,0.7,-0.1,26.9,-3.5,.,
Cc1cc(NC(=O)c2ccc(F)cc2F)n(-c2nc3ccccc3[nH]2)n1,-0.3,5.0,17.6,3.4,.,
CCC1(c2ccc(F)cc2)NC(=O)N(CC(=O)Nc2ccc(-c3nc4ccc(C)cc4s3)cc2)C1=O (stereo not given),-1.0,1.9,100.9*,35.9*,.,CHOP inh conf=73.5*;XBP1 UPR conf=32.3*
CCOC(=O)N1CCN(S(=O)(=O)c2ccc(C(=O)N(CCN(CC)CC)c3nc4ccc(C)cc4s3)cc2)CC1,0.5,-0.3,.,-2.1,.,
O=C(O)c1ccc(Oc2ccc(C(F)(F)F)cn2)cc1,-2.4,0.0,4.3,-1.7,.,
COc1ccc(Nc2ccc3c(c2)=NC2(CCCCC2)[N+]=3[O-])cc1,0.2,44.8*,-35.6,12.9,20.6,
CCOC(=O)c1c(C)[nH]c(C(=O)CSc2nc(C)cc(C)n2)c1C,-0.3,-2.0,44.9,4.7,.,
CCOc1ccc(C(=O)Nc2ccc(NC(=O)c3ccco3)c(Cl)c2)cc1Cl,0.6,12.9,101.1*,48.2*,.,CHOP inh conf=60.2;XBP1 UPR conf=119.9*

# High-throughput results deposited in PubChem BioAssay by several laboratories.
